According to ChEMBL document CHEMBL4028901, “Novel Antitubercular 6-Dialkylaminopyrimidine Carboxamides from Phenotypic Whole-Cell High Throughput Screening of a SoftFocus Library: Structure-Activity Relationship and Target Identification Studies” (J Med Chem, 2017):
In brackets after ≈: the same amount, converted by molar mass.

Experiments:
[1] = test system: Mycobacterium tuberculosis; experiment: Antibacterial activity against cytochrome bd oxidase knockout GFP-fused Mycobacterium tuberculosis H37RvMA grown in 7H9/GLU/ADC medium measured on day 7 and day 14 post inoculation by fluorescence plate reader assay; assay type: functional; details: Mycobacterium tuberculosis, H37RvMA; read-out: MIC99
[2] = Kinetic solubility of the compound in pH 7.4 solution at 10 to 220 uM after 2 hrs by shake flask method; assay type: physicochemical; details: buffer, pH 7.4, 2 h, 220 µM
[3] = test system: Mycobacterium tuberculosis; experiment: Antibacterial activity against cytochrome bd oxidase knockout GFP-fused Mycobacterium tuberculosis H37RvMA grown in GAST/Fe medium measured on day 7 and day 14 post inoculation by fluorescence plate reader assay; assay type: functional
[4] = test system: Liver; experiment: Metabolic stability in human liver microsomes assessed as compound remaining at 0.1 uM after 30 mins by LC-MS/MS analysis; assay type: ADME, microsome; details: 0.5 h
Method in brief: (§1)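 Compound at 0.1 μM incubated in duplicate with mouse, rat or pooled human liver microsomes (0.4 mg/mL) at 37 °C. Run with and without 1 mM NADPH, sampled at predetermined time points.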

[5] = test system: Mus musculus; experiment: Apparent elimination half life in C57/BL6 mouse at 5 mg/kg, iv measured up to 24 hrs post dose by LC-MS/MS analysis; assay type: ADME, organism-based; details: in vivo
Method in brief: (§2)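 Male mice, 3 animals, not fasted, given an IV bolus in 10% DMSO, 50% propylene glycol/ethanol (4:1) and 40% polyethylene glycol or water. Blood sampled into heparinised tubes at 0.17, 0.5, 1, 3, 5, 8, 12 and 24 h, stored frozen, precipitated with ice-cold acetonitrile. Measured by LC-MS/MS with internal standards against blood-matrix calibration standards.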

[6] = test system: Mus musculus; experiment: Cmax in C57/BL6 mouse at 20 mg/kg, po measured up to 24 hrs post dose by LC-MS/MS analysis; assay type: ADME, organism-based; parameters: dose 20 mg/kg, route oral; details: in vivo
Method in brief: (§3)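 Male mice, 3 per route, not fasted, free access to water. Oral dose given as aqueous suspension in 0.5% (w/v) hydroxypropyl methylcellulose with 0.4% (v/v) Tween 80. Blood drawn into heparinised tubes at 0.5, 1, 3, 5, 8, 12 and 24 h, kept below -15 °C, protein-precipitated with ice-cold acetonitrile. Quantified by LC-MS/MS against standards made in drug-free mouse blood.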

[7] = test system: Mus musculus; experiment: Apparent elimination half life in C57/BL6 mouse at 20 mg/kg, po measured up to 24 hrs post dose by LC-MS/MS analysis; assay type: ADME, organism-based; details: in vivo; method in brief: as §3
[8] = test system: Mus musculus; experiment: AUC (0 to infinity) in C57/BL6 mouse at 20 mg/kg, po measured up to 24 hrs post dose by LC-MS/MS analysis; assay type: ADME, organism-based; parameters: dose 20 mg/kg, route oral, time infinity; details: in vivo; method in brief: as §3
[9] = test system: Vero; experiment: Cytotoxicity against African green monkey Vero cells assessed as reduction in cell viability by MTT assay; assay type: cell-based; details: Chlorocebus sabaeus
Method in brief: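 MTT assay in Vero cells, samples in triplicate on one occasion. Stocks at 20 mg/mL in DMSO, diluted in complete medium as 10-fold serial dilutions over 6 concentrations. Emetine used as reference. IC50 derived by non-linear dose-response curve fitting.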

[10] = test system: Mus musculus; experiment: Volume of distribution in C57/BL6 mouse at 5 mg/kg, iv measured up to 24 hrs post dose by LC-MS/MS analysis; assay type: ADME, organism-based; details: in vivo; method in brief: as §2
[11] = test system: Mus musculus; experiment: AUC (0 to infinity) in C57/BL6 mouse at 5 mg/kg, iv measured up to 24 hrs post dose by LC-MS/MS analysis; assay type: ADME, organism-based; parameters: dose 5 mg/kg, route intravenous, time infinity; details: in vivo; method in brief: as §2
[12] = test system: Mus musculus; experiment: Tmax in C57/BL6 mouse at 20 mg/kg, po measured up to 24 hrs post dose by LC-MS/MS analysis; assay type: ADME, organism-based; details: in vivo; method in brief: as §3
[13] = test system: Mycobacterium tuberculosis; experiment: Antibacterial activity against Mycobacterium tuberculosis H37RvMA grown in 7H9/ADC medium measured 7 to 14 days post inoculation by broth microdilution method; assay type: functional
[14] = Kinetic solubility of the compound in fasted-state simulated intestinal fluid at 10 to 220 uM at pH 6.5 after 2 hrs by shake flask method; assay type: physicochemical; details: read-out: Kinetic_solubility
Method in brief: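 Miniaturised shake flask. 10 mM DMSO stocks spiked 1:50 into duplicate FaSSIF (pH 6.5), 2% final DMSO. Shaken 2 h at 25 °C, filtered, analysed by HPLC-DAD against calibration standards (10–220 μM).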

[15] = test system: Liver; experiment: Metabolic stability in rat liver microsomes assessed as compound remaining at 0.1 uM after 30 mins by LC-MS/MS analysis; assay type: ADME, microsome; details: 0.5 h; method in brief: as §1
[16] = test system: Liver; experiment: Metabolic stability in mouse liver microsomes assessed as compound remaining at 0.1 uM after 30 mins by LC-MS/MS analysis; assay type: ADME, microsome; details: 0.5 h; method in brief: as §1
[17] = test system: Mycobacterium tuberculosis; experiment: Antibacterial activity against Mycobacterium tuberculosis H37RvMA grown in GAST/Fe medium measured 7 to 14 days post inoculation by broth microdilution method; assay type: functional
Method in brief: (§4)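 H37RvMa grown to OD600 0.6–0.7, diluted 1:100 in GAST/Fe. Compounds two-fold serially diluted from a top concentration of 640 μM, in duplicate. Incubated at 37 °C with humidification.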

[18] = test system: Mus musculus; experiment: Oral bioavailability in C57/BL6 mouse at 20 mg/kg measured up to 24 hrs post dose by LC-MS/MS analysis; assay type: ADME, organism-based; details: in vivo; method in brief: as §3
[19] = test system: Plasma; experiment: Fraction unbound in human plasma at 5 uM pre-incubated for 1 hr by ultra-centrifugation and LC-MS/MS method; assay type: ADME, cell-free
Method in brief: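 Pooled human plasma spiked to 5 μM and pre-incubated 1 h at 37 °C. Duplicate aliquots ultracentrifuged 4 h at 37 °C; an unspun aliquot served as the total sample. Analyte measured by LC-MS/MS.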

[20] = Lipophilicity, log P of the compound at 100 uM at pH 7.4 after 3 hrs by shake-flask method; assay type: physicochemical; details: buffer
Method in brief: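 Shake-flask method run in triplicate. A 10 mM stock was spiked into a 1:1 mixture of phosphate buffer (pH 7.4) and n-octanol, then shaken at 1500 rpm on an orbital shaker for 3 h at room temperature.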

[21] = test system: Mycobacterium tuberculosis; experiment: Antibacterial activity against Mycobacterium tuberculosis […] SAWC1125 grown in middlebrook 7H9 medium measured on day 7 and 14 by MABA assay; assay type: functional; details: 168 h
Method in brief: (§5)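 Clinical M. tuberculosis strains tested by broth microdilution in 7H9 medium. On days 7 and 14, Alamar Blue added and plates reincubated 24 h at 37 °C. Colour read by eye (blue means no growth, pink means growth). MIC90 is the lowest concentration with no colour change.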

[22] = test system: Mycobacterium tuberculosis; experiment: Antibacterial activity against wild type Mycobacterium tuberculosis H37Rv grown in GAST/Fe medium measured on day 14 post inoculation by broth microdilution method; assay type: functional; details: 336 h; method in brief: as §4
[23] = test system: Mycobacterium tuberculosis; experiment: Antibacterial activity against Mycobacterium tuberculosis […] SAWC3200 grown in middlebrook 7H9 medium measured on day 7 and 14 by MABA assay; assay type: functional; details: 168 h; method in brief: as §5
[24] = test system: Mycobacterium tuberculosis; experiment: Antibacterial activity against Mycobacterium tuberculosis […] SAWC3388 grown in middlebrook 7H9 medium measured on day 7 and 14 by MABA assay; assay type: functional; details: 168 h; method in brief: as §5
[25] = test system: Mycobacterium tuberculosis; experiment: Antibacterial activity against Mycobacterium tuberculosis H37Rv grown in middlebrook 7H9 medium measured on day 7 and 14 by MABA assay; assay type: functional; details: 168 h
[26] = test system: Mycobacterium tuberculosis; experiment: Antibacterial activity against Mycobacterium tuberculosis […] SAWC3933 grown in middlebrook 7H9 medium measured on day 7 and 14 by MABA assay; assay type: functional; details: 168 h; method in brief: as §5
[27] = test system: Mycobacterium tuberculosis; experiment: Antibacterial activity against Mycobacterium tuberculosis […] SAWC3385 grown in middlebrook 7H9 medium measured on day 7 and 14 by MABA assay; assay type: functional; details: 168 h; method in brief: as §5
[28] = test system: Mycobacterium tuberculosis; experiment: Antibacterial activity against Mycobacterium tuberculosis […] SAWC3906 grown in middlebrook 7H9 medium measured on day 7 and 14 by MABA assay; assay type: functional; details: 168 h; method in brief: as §5

Compound	MIC99 [1] [µM]	Kinetic_solubility [2] [µM]	MIC99 [3] [µM]	Stability [4] [%]	betat1/2(app) [5] [h]	Cmax [6] [µM]	betat1/2(app) [7] [h]	AUC [8] [µM·min]	IC50 [9] [µM]	Vd [10] [L/kg]	AUC [11] [µM·min]	MIC99 [13] [µM]	solubility kinetic at 2 h [14] [µM]	Stability [15] [%]	Stability [16] [%]	MIC99 [17] [µM]	F [18] [%]	Fu [19] [%]	logD at 3 h, 100 µM [20]	MIC90 [21] [µM]	also measured
CN(Cc1ccc(C(F)(F)F)cc1)c1cc(C(=O)NC2CCCCC2)ncn1	> 125	5	12 (≈ 4.71 µg/mL)																		
CN(Cc1ccc(C(F)(F)F)nc1)c1cc(C(=O)Nc2ccccc2)ncn1				85	0.7	3.4	7.2	1999	258	0.7	1179	37 (≈ 14.3 µg/mL)	< 5	72	87	10 (≈ 3.87 µg/mL)	42	0.05	3.7		Tmax [12]: 4 h
CC(C)Oc1ccc(NC(=O)c2cc(N(C)Cc3ccc(F)cc3)ncn2)cc1				64					254			5 (≈ 1.97 µg/mL)	< 5	43	37	1.2 (≈ 0.473 µg/mL)		0.04	5	2.5 (≈ 0.986 µg/mL)	MIC99 [22]: 1.25 to 5 µM (≈ 0.493 to 1.97 µg/mL); MIC90 [23]: < 0.08 µM; MIC90 [24]: 0.31 µM (≈ 0.122 µg/mL); MIC90 [25]: 1.25 µM (≈ 0.493 µg/mL); MIC90 [26]: 2.5 µM (≈ 0.986 µg/mL); MIC90 [27]: 0.31 µM (≈ 0.122 µg/mL); MIC90 [28]: 0.31 µM (≈ 0.122 µg/mL)
CN(Cc1cccnc1)c1cc(C(=O)Nc2ccccc2)ncn1	48 (≈ 15.3 µg/mL)	150	37 (≈ 11.8 µg/mL)																		
CN1CCN(c2ccc(NC(=O)c3cc(N(C)Cc4ccc(C(F)(F)F)cc4)ncn3)cc2)CC1		< 5		57	10.3	0.42	15.8	564	161	21.8	540	3.13 (≈ 1.52 µg/mL)	150 (≈ 72.7 µg/mL)	37	21	1.25 (≈ 0.606 µg/mL)	26	0.14	5	2.5 to 5 (≈ 1.21 to 2.42 µg/mL)	MIC90 [23]: 1.25 µM (≈ 0.606 µg/mL); MIC90 [24]: 1.25 to 2.5 µM (≈ 0.606 to 1.21 µg/mL); MIC90 [25]: 1.25 to 2.5 µM (≈ 0.606 to 1.21 µg/mL); MIC90 [26]: 1.25 to 2.5 µM (≈ 0.606 to 1.21 µg/mL); MIC90 [27]: 1.25 µM (≈ 0.606 µg/mL); MIC90 [28]: 0.31 to 0.63 µM (≈ 0.15 to 0.305 µg/mL)
